The subject of experiment [1] is Oocyte. Description: Inhibition of immature stage VI Xenopus oocyte maturation assessed as inhibition of progesterone-mediated maturation measured as germinal vesicle (nuclear) breakdown at 100 uM after overnight incubation. It counts as functional, cell-based. The essentials:
(§1)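 Oocytes (20 per well) pre-treated overnight with compound (100 μM final, DMSO) or DMSO vehicle, then stimulated with 2 μg/ml progesterone. GVBD (animal-pole white spot) scored at the time 50% of DMSO controls reach GVBD. Rate relative to control: 1.0 means no difference, above 1.0 acceleration, below 1.0 delay, 0.0 no maturation. Differences over 20% followed up.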

For experiment [2], the system named is Oocyte. Briefly: Induction of immature stage VI Xenopus oocyte maturation assessed as stimulation of progesterone-mediated maturation measured as germinal vesicle (nuclear) breakdown at 100 uM after overnight incubation. It counts as functional, cell-based. The essentials: as §1
Experiment [3] has as its system Oocyte. Briefly: Inhibition of immature stage VI Xenopus oocyte maturation assessed as inhibition of progesterone-mediated maturation measured as germinal vesicle (nuclear) breakdown at 1 to 100 uM after overnight incubation. It counts as functional, cell-based.
Experiment [4] relates to Oocyte. Briefly: Inhibition of immature stage VI Xenopus oocyte maturation assessed as inhibition of progesterone-mediated maturation measured as germinal vesicle (nuclear) breakdown after overnight incubation. It counts as functional, cell-based. Particulars: Xenopus laevis.
Experiment [5] deals with Xenopus. Description: Inhibition of MPF in immature stage VI Xenopus oocyte by Western blot analysis. In outline: (§2)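 Oocytes pre-treated with DMSO or compound, stimulated with progesterone, and lysed at the time 50% of DMSO oocytes reached GVBD. Lysates analysed by 10% gel western blot with phospho-Cdc2 Tyr15 (inhibitory site) and phospho-MAPK antibodies (1:1000), tubulin 1:20,000. Membrane blocked in 1% BSA, 60 min, room temperature.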

The subject of experiment [6] is Xenopus. Briefly: Inhibition of Cyclin B/CDK in immature stage VI Xenopus oocyte by Western blot analysis. The essentials:
as §2
On the technique in general: In western blotting, separated proteins are transferred to a membrane and probed.

Experiment [7] can be described thus: Anticancer activity against human MOLT4 cells assessed as growth inhibition at 10^-5 M. It counts as functional. Particulars: MOLT-4, read-out: GI. In outline:
(§3)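 NCI-60 human tumour cell line panel screened at a single concentration of 10^-5 M; value is percent growth inhibition relative to untreated growth.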

Experiment [8] can be described thus: Anticancer activity against human PC3 cells assessed as growth inhibition at 10^-5 M. It counts as functional. Particulars: PC-3, read-out: GI. The essentials:
as §3

The structures appear in SMILES notation. Calls of active or inactive are those of the source. The rule behind the calls is not given here.

The text below walks through data of ChEMBL document CHEMBL3352597, “Heck products of parthenolide and melampomagnolide-B as anticancer modulators that modify cell cycle progression” (Eur J Med Chem, 2014).

As for `C[C@@]12CC/C=C(/CO)CC[C@@H]3/C(=C\c4ccsc4)C(=O)O[C@@H]3[C@@H]1O2`, the inhibition entry in experiment [1] was “Active”.
`C[C@@]12CC/C=C(/CO)CC[C@@H]3/C(=C\c4ncc[nH]4)C(=O)O[C@@H]3[C@@H]1O2`: the result in experiment [2] was Active.
Take `C/C1=C\CC[C@@]2(C)O[C@@H]2[C@H]2OC(=O)/C(=C/c3ccc(N)cc3)[C@@H]2CC1`: the inhibition result in experiment [1] and in experiment [3] was “Active” each time. In addition, the EC50 (as a rule, the concentration needed to bring the measured effect to its halfway point) in experiment [4] was found to be 5 µM. The inhibition result in experiment [5] and in experiment [6] was “inactive” each time. The inhibition of growth at 10 µM in experiment [7] was found to be 24.2%; in experiment [8] it was 20.5%.
On to `C[C@@]12CC/C=C(/CO)CC[C@@H]3/C(=C\c4ccc(N)cc4)C(=O)O[C@@H]3[C@@H]1O2`, for which the outcome in experiment [2] was Active.
